TLR9-MyD88 block – inhibitors of TLR9-MyD88 association in cells, primary screen, cell-based, CHO, BLA complementation, fluorescence. CCF4 FRET ratio. inhibition, % at 4.98 µM. hit rate 0.21% among 340,000. AID 504734, 2011;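 active means inhibition above the mean over all tested compounds plus 3 SD, cut at about 21% in these data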;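 further: 0% = DMSO only wells and 100% = clavulanate BLA inhibitor control wells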
ABHD5-PLIN5 inh – ABHD5-PLIN5 interaction inhibitors, primary screen, cell lysate, split luciferase complementation, luminescence | AID 602281, 2012 | hit rate 0.78% among 360,000 | Split G. princeps luciferase complementation, 4 h | Perilipin-5 (Homo sapiens) + 1-acylglycerol-3-phosphate O-acyltransferase ABHD5 (Homo … | inhibition, % at 4 µM;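 active means inhibition above the mean inhibition across every tested compound plus 3 SD, cut at about 22% in these data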;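 further: 0% = DMSO only wells and the 100% control is not disclosed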
NOD2 RIPK2 PPI – NOD2-RIPK2 binding disruptors in cells, primary screen, fluorescence, CHO cells, BLA complementation; Receptor-interacting serine/threonine-protein kinase 2 (Homo sapiens), O43353; CCF4 ratio; inhibition, % at 4.98 µM; hit rate 0.38% among 360,000; in the data active means inhibition above about 21%;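 further: 0% = vehicle only and 100% = reference blocker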
Target sequence (O43353 whole entry, looked up): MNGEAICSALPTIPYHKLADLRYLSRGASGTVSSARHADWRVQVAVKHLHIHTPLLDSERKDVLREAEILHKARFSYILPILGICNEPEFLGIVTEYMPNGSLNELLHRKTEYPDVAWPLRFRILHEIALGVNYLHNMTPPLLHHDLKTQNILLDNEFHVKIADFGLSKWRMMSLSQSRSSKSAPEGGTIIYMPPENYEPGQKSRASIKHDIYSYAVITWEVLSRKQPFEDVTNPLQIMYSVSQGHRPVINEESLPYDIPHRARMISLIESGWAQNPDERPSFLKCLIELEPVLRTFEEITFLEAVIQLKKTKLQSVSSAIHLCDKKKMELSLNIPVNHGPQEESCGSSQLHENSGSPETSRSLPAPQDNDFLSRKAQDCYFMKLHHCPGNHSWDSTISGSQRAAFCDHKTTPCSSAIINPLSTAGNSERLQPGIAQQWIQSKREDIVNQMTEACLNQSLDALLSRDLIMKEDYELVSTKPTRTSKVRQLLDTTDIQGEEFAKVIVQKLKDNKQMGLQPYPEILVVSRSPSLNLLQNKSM
TLR4 MyD88 comp – inhibitors of TLR4-MyD88 association in cells, primary screen, cell-based, HeLa CL3-4, BLA complementation, FRET ratio | HeLa CL3-4 TLR4/MyD88 BLA complementation | inhibition, % at 8.4 µM | hit rate 0.18% among 200,000 | AID 861, 2007; in the data active means inhibition above about 25%;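 further: 0% = vehicle and 100% = reference inhibitor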
Dynein transport – inhibitors of GR-EGFP nuclear translocation, primary screen, dynein cargo transport inhibitor project, imaging, high-content, 3617.4 mouse cells; test concentration mostly 20 µM; stimulated with dexamethasone, 1 µM; active compounds read low; z-score, hits read low; hit rate 0.47% among 220,000;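 active means plate z-score of nuclear minus cytoplasmic receptor signal below a set negative limit, without overly bright fluorescence or cell loss, cut at about -3.5 in these data, passing the limit was not always enough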;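 further: z-score of nuclear minus cytoplasmic ring GR-EGFP intensity difference per well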
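Buffer or medium: tetracycline-free induction medium containing charcoal-stripped FBS / Reagent: dexamethasone agonist, 1.0 µM final, for 30 min / Technique: automated 10x imaging of fixed Hoechst-stained cells / Times: induction 48 h, compound 1 h, agonist 30 min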
B2AR ag – beta2AR agonists driving receptor internalization, primary screen, cell-based, FAP fluorogen, flow cytometry; Beta-2 adrenergic receptor (Homo sapiens), P07550; Am2.2-beta2AR cells; response, % (no concentration beside the values); hit rate 0.43% among 340,000;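 active means response above a set limit, near 3 SD of response in nonfluorescent compounds, cut at about 42% in these data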
The depositor's hits bear a star; nt = no result given. Rows were chosen to be rich in hits. Some 1.6% of all compounds tested hit in one or more screens of this group.

SMILES	TLR9-MyD88 block	ABHD5-PLIN5 inh	NOD2 RIPK2 PPI	TLR4 MyD88 comp	Dynein transport	B2AR ag
CCOc1ccc(OCC(O)CNC2CCN(Cc3ccccc3)CC2)cc1 (configuration not stated)	4	4	2	5	-0.57	10
CC(NC(=O)OC(C)(C)C)C(=O)Oc1cc2oc(=O)cc(-c3ccccc3)c2cc1Cl (configuration not stated)	31*	-4	39*	11	-1.9	3
Cc1nc2c(OCCOc3ccc(F)cc3)cccn2c1N(C)C(=O)CCC1CCCC1	nt	9	9	nt	nt	nt
O=C(/C=C/c1ccco1)NC(=S)Nc1ccccc1N1CCCC1	-3	2	-11	-9	0.45	0
CCOc1ccc(CCN2C(=S)N([C@@H](CC(C)C)CN3CCC[C@@H]3CN3C(=S)NC[C@@H]3Cc3ccccc3)C[C@@H]2Cc2ccc(O)cc2)cc1	nt	18	-30	nt	nt	nt
CCN(CC)CCOCCOC(=O)C(CC)(CC)c1ccccc1	nt	23*	-13	nt	-0.4	-1
Cn1c(=S)oc2ccccc21	-6	6	0	nt	-0.81	-9
N#Cc1ccc(C(=O)N2CCCCC2c2cc(C(=O)NCc3ccccc3)no2)cc1 (configuration not stated)	nt	2	-10	nt	nt	nt
COc1ccc(Cl)cc1C(=O)Nn1c(-c2cccs2)nc2ccccc2c1=O	6	-7	18	0	-0.17	68*
COc1cccc(C(=O)NCCS(=O)(=O)N2CC(C)CC(C)C2)c1 (configuration not stated)	3	-9	2	nt	nt	0
CCCc1nc2c(=O)n(C)c(=O)nc-2n(C)n1	-6	6	8	-11	-0.89	80*
O=[N+]([O-])c1cccc(SSc2cccc([N+](=O)[O-])c2)c1	5	36*	0	nt	nt	3
Cc1noc(C)c1C(=O)N1CCC1(C)C(=O)NS(=O)(=O)Cc1cccc(Cl)c1 (configuration not stated)	nt	0	-5	nt	nt	nt
CCOC(=O)C1(C)C=C(Nc2ccc(OC)cc2)C(=O)N1c1ccc(OC)cc1 (configuration not stated)	4	2	2	-8	-0.65	-7
Cc1ccc2nc(N(CCCN(C)C)C(=O)c3ccc4c(c3)CCCC4)sc2c1	-2	22*	14	-7	2.2	2
O=C1ON=C(c2cccc([N+](=O)[O-])c2)/C1=C/c1ccc(O)cc1	4	2	-2	9	-1.5	53*
COC(=O)C1=C(C)N(Cc2ccccc2)C(=NCc2cccc(Cl)c2)N[C@H]1c1cccc(F)c1	-3	6	-3	nt	nt	48*
O=C(Cn1ccc2ccccc2c1=O)N1CCN(c2cccc(Cl)c2)CC1	-5	22*	1	3	-0.2	5
CC(/C=C/c1ccccc1F)=N\NC(=O)c1ccccc1	-4	6	-10	4	1.2	3
Cc1ccc(NC(=O)CC2SC3=NCCN3C2=O)cc1 (configuration not stated)	6	23*	15	-7	-0.36	-3
CCOc1ccc2[nH]c(=O)c(CN(Cc3ccco3)Cc3nnnn3Cc3ccccc3)cc2c1	2	18	-1	-3	-1.1	-3
N#CC1=C(N)n2c(s/c(=C\c3ccco3)c2=O)=C(C#N)C1c1ccco1 (configuration not stated)	-13	23*	-2	6	-0.17	-14
COc1cc(O)cc(O)c1C(=O)/C=C/c1ccccc1	8	12	4	-12	0.21	16
CCc1nc2ccc(C(=O)NCCC(C)C)cn2c1N(C)Cc1ccc(OC)cc1	nt	8	0	nt	nt	nt
COc1ccc(/C=C/c2cc(C(F)(F)F)[nH]c(=O)n2)cc1OC	nt	22*	1	12	-3	5
SMILES	TLR9-MyD88 block	ABHD5-PLIN5 inh	NOD2 RIPK2 PPI	TLR4 MyD88 comp	Dynein transport	B2AR ag
Cn1nc(C(=O)NCC(=O)Nc2ccc(F)c(F)c2F)c2ccccc2c1=O	9	3	-5	nt	nt	-2
Cc1cc(C)n(-c2nc(NC(C)(C)C)nc(NC(C)(C)C)n2)n1	3	-5	-4	-4	-0.3	-2
O=C(Cn1cc(COc2ccc3ccc(=O)oc3c2)nn1)c1ccc(O)cc1	0	4	-3	nt	nt	7
CSCCC(NC(=O)c1ccccc1Cl)C(=O)NCCOc1ccc(C)cc1 (configuration not stated)	-4	2	4	nt	nt	nt
Cn1nc(-c2ccccn2)nc2c(=O)n(C)c(=O)nc1-2	-3	14	-16	nt	-0.63	74*
Cc1cc(C(=O)Nc2c(F)cc(F)cc2Br)c(C)o1	-5	23*	-12	7	-0.4	7
Cn1c(/C=C/c2ccc(Cl)cc2)c([N+](=O)[O-])c(=O)n(C)c1=O	-8	22*	-3	nt	nt	4
CS(=O)(=O)N1CCN(c2ccccc2NC(=O)CSc2ccc(Cl)cc2)CC1	-8	1	3	9	0.037	0
CCOc1ccc(-c2nn(-c3ccccc3)cc2/C=C2\SC(N)=NC2=O)cc1C	-3	8	-9	-13	-0.42	59*
CCOC(=O)/C=C/C(=O)Nc1cccc([N+](=O)[O-])c1	5	44*	9	14	-1.7	7
Cc1ccc(S(=O)(=O)ON2C(=O)c3ccccc3C2=O)c(C)c1	-7	-2	-11	-17	-4.8*	-3
COc1cccc(C2Oc3ccccc3C3CC(c4cccs4)=NN32)c1 (configuration not stated)	nt	22*	0	nt	0.73	16
CN(C)CCCNC(=O)C[C@H]1C[C@H](C(=O)N2CCCCC2)[C@@]2(CCc3ccccc3)c3[nH]c4cc(-c5ccco5)ccc4c3CCN2C1=O	-5	22*	2	nt	nt	31
O=C1C2C3C=CC(CO)(O3)C2C(=O)N1c1ccccc1-c1ccccc1 (configuration not stated)	5	45*	81*	2	-5.7*	55*
COc1ccc(C(=O)N=C2SC3CS(=O)(=O)CC3N2c2ccc(N(C)C)cc2)cc1OC (configuration not stated)	-15	-9	-5	nt	nt	54*
CC(=O)Nc1ccc(S(=O)(=O)Nc2nc3ccccc3nc2Nc2ccc(N)cc2)cc1	4	5	8	nt	0.01	4
O=C(Nc1ccc(Br)cc1)c1cccc(OC(=S)N2CCOCC2)c1	-2	-4	-1	nt	nt	77*
O=C(NNc1c2ccccc2nc2ccccc12)C12CC3CC(CC(C3)C1)C2	3	-2	6	nt	0.7	45*
C/C(=N\NC(=O)c1ccccc1)c1ccc(N2CCOCC2)cc1	3	1	-1	5	-3.6*	1
Cc1ccc(S(=O)(=O)N2C[C@H]3C(=O)C[C@@H](c4cccc(Cl)c4)N(S(=O)(=O)c4ccc(C)cc4)[C@H]3C[C@H]2c2cccc(Cl)c2)cc1	5	11	-13	nt	nt	nt
COc1ccc(C(=O)/C=C2/c3ccccc3CC(C)(C)N2C)cc1	8	-1	-2	6	-0.32	16

Bioassay records: PubChem BioAssay, several laboratories
